Compound activity: PubChem BioAssay, several laboratories
NALP1 inh – blocks the NALP1 inflammasome reconstituted in yeast | S. cerevisiae NALP1/ASC/caspase-1 growth, X-gal OD620, 72 h | inhibition, % at 10 µM | 280,000 tested, 0.61% active | AID 2071; in the data active = inhibition mostly above about 24%, no sharp cut-off; inactive = mostly below about 32%
ALR inh – blocks human ALR sulfhydryl oxidase activity. inhibition, % (no concentration beside the values). purified ALR, DTT oxidation, H2O2 HRP-luminol luminescence. 290,000 tested, 3.8% active;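 active = mean replicate inhibition above about 79%, with every replicate also reaching it, limit read from the data; inconclusive = only one of the two criteria met; inactive = mean below limit and not every replicate reaching it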
Target sequence (P55789 whole entry, looked up): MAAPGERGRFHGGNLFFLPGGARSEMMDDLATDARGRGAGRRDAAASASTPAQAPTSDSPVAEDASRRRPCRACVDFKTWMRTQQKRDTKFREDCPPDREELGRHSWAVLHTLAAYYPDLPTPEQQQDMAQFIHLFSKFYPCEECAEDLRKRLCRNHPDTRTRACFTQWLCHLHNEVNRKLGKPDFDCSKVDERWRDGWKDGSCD
Calb FLC – C. albicans growth modulation with fluconazole | C. albicans CaCi-2 + fluconazole, Alamar Blue growth, 48 h | growth inhibition, % (no concentration beside the values) | 300,000 tested, 0.57% active | AID 1979;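 active = growth inhibition above about 58% in most replicates, limit read from the data, passing the limit was not always enough; inconclusive = exactly half the replicates above a set limit; inactive = most replicates below a set limit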;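 also: all wells also contain fluconazole at 8 µg/ml as a sub-toxic cotreatment; 0% = median of DMSO wells and 100% = median of geldanamycin control wells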
NLRP3 yeast inh – blocks the NALP3 inflammasome reconstituted in yeast | 330,000 tested, 0.39% active | AID 2825 | inhibition, % at 10 µM | Yeast reconstituted NLRP3/ASC/caspase-1, beta-gal luminescence, 24 h;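 active = inhibition of 50% or more; inactive = inhibition below 50%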;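 also: plate controls were induced DMSO wells for no effect and uninduced yeast grown without galactose for full effect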
ATG4B inhibitor – ATG4B (human) cysteine protease inhibition; Q9Y4P1; ATG4B cleavage of LC3-PLA2, NBD-HPC fluorescence, 1 h; inhibition, % at 8.33 µM; 340,000 tested, 0.51% active; in the data active = inhibition above about 40%
UCH37 DUB inh – inhibitors of human deubiquitinating enzyme UCH37; Q9Y5K5; purified proteasome/UCH37, Ub-AMC cleavage fluorescence; inhibition, % (test concentration not listed); 330,000 tested, 0.33% active;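 active = mean inhibition over replicate wells above about 20%, limit read from the data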;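 also: 0% = compound-free wells with enzyme and 100% = wells lacking proteasome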
Target sequence (Q9Y5K5 whole entry, looked up): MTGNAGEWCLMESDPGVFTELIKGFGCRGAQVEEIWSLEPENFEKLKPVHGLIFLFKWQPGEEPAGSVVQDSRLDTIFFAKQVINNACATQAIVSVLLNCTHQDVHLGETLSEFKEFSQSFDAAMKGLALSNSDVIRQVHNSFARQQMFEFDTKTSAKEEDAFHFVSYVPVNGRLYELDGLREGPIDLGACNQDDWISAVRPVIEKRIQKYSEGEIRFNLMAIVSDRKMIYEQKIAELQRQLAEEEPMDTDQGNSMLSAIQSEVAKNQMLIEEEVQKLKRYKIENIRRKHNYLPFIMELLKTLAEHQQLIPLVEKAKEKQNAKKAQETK
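Assay system: Proteasome-bound UCH37. Buffer or medium: pH 7.4 Tris-HCl (50 mM) with ovalbumin, ATP-MgCl2, DTT. Incubation: 30 min preincubation with enzyme, 25 min cleavage at room temperature. Measured by: fluorescence, ex 355 nm, em 460 nm. Read-out basis: percent inhibition. Control set: wells without proteasome as full block, compound-free enzyme plus substrate as uninhibited.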
ATG4B confirm – ATG4B (human) inhibition, single-dose confirmed; shares compounds with ATG4B inhibitor; ATG4B protease fluorescent substrate cleavage assay; inhibition, % at 8.33 µM; 320 tested, 92% active; in the data active = inhibition above about 39%
PLA2 ctr – PLA2 (human) inhibition in ATG4B counter-screen; purified PLA2, NBD-C6-HPC fluorescence, 45 min; shares compounds with ATG4B inhibitor; inhibition, % at 8.33 µM; 1,600 tested, 66% active; AID 588402; in the data active = inhibition above about 50%
The depositor's hits bear a star; ? = inconclusive; . = no result given. Compounds with a hit are over-represented: about 4.8% of the library has one in this group of screens.

SMILES	NALP1 inh	ALR inh	Calb FLC	NLRP3 yeast inh	ATG4B inhibitor	UCH37 DUB inh	PLA2 ctr	others
Cc1nn(C)cc1C=NNC(=S)Nc1ccc(Cl)cc1Cl	.	.	.	.	.	2	.
COc1ccc(C(=O)C2CCCN(C(=O)c3ccc4nccnc4c3)C2)c(C)c1 (configuration not stated)	-12	3	3	10	25	6	.
O=C(NN=Cc1cc([N+](=O)[O-])cc([N+](=O)[O-])c1O)C(O)(c1ccccc1)c1ccccc1	.	.	.	.	.	12	.
Cc1cccc(N2CCN(S(=O)(=O)c3ccc4c(c3)CCN4C(=O)CCC(=O)O)CC2)c1C	6	.	.	-5	41*	5	30
Cc1cc(O)c(C(C)C)cc1N=Cc1cc([N+](=O)[O-])ccc1O	6	-5	20	13	5	6	.
C(=Nc1nc2ccccc2n1CCN1CCCCC1)c1ccc2c(c1)OCO2	.	.	.	.	.	4	.
Cc1nn2c(COc3ccc(NC(=O)c4ccccc4Cl)cc3)nnc2c2ccccc12	26	-18	2	-1	43*	0	39
CC(C)(C)c1ccc(C(=O)Nc2nnc(SCC(=O)NCC3CCCO3)s2)cc1 (configuration not stated)	16	4	0	1	-2	2	.
O=C(Cc1ccccc1)NN=Cc1ccc(OCC(=O)Nc2ccccc2)cc1	.	.	.	.	.	8	.
CCc1ccccc1N(CC(=O)OC)S(C)(=O)=O	-3	-8	-3	2	-8	1	.
COCCNC(=S)NN=Cc1c2ccccc2cc2ccccc12	.	.	.	.	.	-8	.
COc1cc(NC(=S)Nc2cccc(Cl)c2Cl)c(OC)cc1Cl	-16	-9	-1	18	40*	0	60*
Cc1cc(=S)nc(-c2ccccn2)[nH]1	.	13	1	19	-9	1	.
Cc1cc(S(=O)(=O)N2CCN(c3c(C)cccc3C)CC2)ccc1F	8	-6	1	3	49*	5	52*
O=C(Cn1nc2n(c1=O)-c1ccccc1SC2)NN=Cc1cccnc1	.	.	.	.	.	4	.
COc1ccc(C=NNC(=O)CC(=O)Nc2cccc(Cl)c2)cc1OC	.	.	.	.	.	1	.
CC(C)c1ccc(NC2CCCN(C(=O)c3ccc(Cn4cnnn4)cc3)C2)cc1 (configuration not stated)	2	59	16	2	33	6	.
COc1ccc(Cl)cc1NC(=O)C1COc2ccccc2O1 (configuration not stated)	5	-3	-44	28	-1	3	.
Cc1cccc(C)c1OCC(O)Cn1c2ccccc2c2ccccc21 (configuration not stated)	10	-4	8	21	53*	1	61*
CC1CCc2nc3ccc(S(=O)(=O)N4CCC(C(=O)NCc5ccccc5Cl)CC4)cc3c(C(=O)O)c2C1 (configuration not stated)	7	10	-10	-1	55*	0	79*
Cc1ccc(OCc2cc(C(=O)N3CCc4sccc4C3)no2)cc1C	-10	-5	24	19	57*	0	79*
Cc1cc(C)c2c(C)c(C(=O)Nc3c(C)n(C)n(-c4ccccc4)c3=O)oc2c1	1	9	?	2	71*	5	69*
COc1ccc(C=NNC(=O)c2cc[n+]([O-])cc2)cc1OC	.	.	.	.	.	8	.
Nc1c2c(nc3ccc(Br)cc13)N(c1ccccc1)CC2	3	36	.	4	11	-24	.
COc1ccc(Cl)cc1-n1c(=S)sc2c(=O)[nH]c(SCC(=O)NCCC(C)C)nc21	10	.	-3	8	41*	9	41	ATG4B confirm=73*
SMILES	NALP1 inh	ALR inh	Calb FLC	NLRP3 yeast inh	ATG4B inhibitor	UCH37 DUB inh	PLA2 ctr	others
CC(C)Cn1c(SC(C)C(=O)Nc2ccc3c(c2)OCCO3)nc2ccccc2c1=O (configuration not stated)	4	.	6	.	49*	2	55*
O=C(c1ccc2c(=O)n(C3CCCC3)c(=S)[nH]c2c1)N1CCCCCC1	9	.	7	22	62*	4	65*
Cc1ccccc1C(=O)Nc1sc2c(c1C(=O)O)CCC2	4	4	-1	4	52*	.	49
Cc1ccc(-c2cn3cccnc3n2)cc1	-3	-10	17	30	4	-1	.
O=S(=O)(NN=Cc1cn(-c2ccccc2)nc1-c1ccccc1)c1ccccc1	.	.	.	.	.	0	.
O=C(NC(=S)Nc1sc2c(c1C(=O)O)CCCC2)c1ccccc1	7	61	7	14	52*	.	62*
Cc1cc(C(=O)NN=Cc2cc(Br)c(Br)o2)n[nH]1	.	.	.	.	.	6	.
O=C(CSCc1ccccc1)N1CCN(c2cccc(C(F)(F)F)c2)CC1	6	-14	-1	7	4	2	.
ON=Cc1cn(-c2ccccc2)nc1-c1cccnc1	.	.	.	.	.	-1	.
CC/C=C\C/C=C\C/C=C\CCCCCCCC(=O)O	.	20	.	0	46*	2	27	ATG4B confirm=63*
CCN(CC)c1ccc(C(=C2C=CC(=[N+](CC)CC)C=C2)c2ccc(N(CC)CC)cc2)cc1	.	.	.	.	58*	7	52*
O=C(O)c1ccc2c(c1)C(=O)/C(=C\c1ccco1)C2=O	15	33	16	2	14	13	.
O=C(c1ccc(Cl)cc1)c1oc2ccccc2c1CS(=O)c1ccccc1 (configuration not stated)	-3	-50	8	19	54*	3	59*
O=C(Nc1ccc(Cl)cc1)Nc1ccccc1CC[N+](=O)[O-]	-4	0	-9	12	65*	3	71*
CC(=NNc1ncc(Cl)cc1Cl)c1ccc(C#N)cc1	.	.	.	.	.	-15	.
O=C(NN=Cc1ccc(O)cc1)c1nc(-c2ccccc2)n(-c2ccccc2)n1	.	.	.	.	.	6	.
Cc1cccc(N2C(=O)CN(Cc3sccc3C)C2=S)c1	16	-4	-22	16	88*	4	92*
Cc1ccccc1C(=O)Nc1sc(C)c(C)c1C(=O)c1ccccc1	4	4	15	-2	41*	4	61*
O=C(CCn1c2c(c3ccccc31)CCCC2)NNC(=O)c1ccc(Cl)c([N+](=O)[O-])c1	28	-22	2	-7	52*	1	61*
CCc1ccc(N2C(=O)CN(Cc3sccc3C)C2=S)cc1	2	-1	-3	29	92*	-3	98*
CC(=NNS(=O)(=O)c1ccccc1)c1ccc(NC(=O)C2CC2)cc1	.	.	.	.	.	5	.
Cc1ccc(CS(=O)Cc2ccc(C(=O)NCc3ccccc3Br)o2)cc1 (configuration not stated)	19	-6	9	9	63*	2	69*
COc1cc(C(=O)NN=Cc2ccccn2)cc(OC)c1OC	.	.	.	.	.	6	.
COc1cccc(C=NNC(=O)c2cccc([N+](=O)[O-])c2)c1OS(=O)(=O)c1ccc(C)cc1	.	.	.	.	.	2	.
CC(=NOC(=O)c1ccc(Cl)cc1Cl)c1oc(C)nc1C	.	.	.	.	.	-1	.
Fc1cccc(Cl)c1CSc1nnc(COc2cccc3cccnc23)o1	-4	.	-12	34	64*	-1	67*
